The target in series [1] is Protein farnesyltransferase (Homo sapiens, UniProt P49354+P49356). The experiment in a line: In vitro inhibitory activity to reduce the human farnesyltransferase catalyzed incorporation of [3H]FPP into recombinant Ras-CVIM. Format: functional. In short, it runs like this: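 Human FPTase, [3H]FPP incorporated into recombinant Ras-CVIM. Enzyme at 1 nM, or 10 pM for some compounds.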

Series [2] has as its target Protein farnesyltransferase (Rattus norvegicus, UniProt Q02293+Q04631). Description: In vitro ability to displace radiolabeled FTI from farnesyltransferase in cultured Ha-ras transformed RAT1 cells. Format: cell-based. In outline: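 Competitive binding in v-Ha-ras transformed RAT1 cells seeded at 200,000 cells/well and cultured 16 h. [125I]-labelled FTI radiotracer diluted to 1 nM in culture medium with test FTI is added to the monolayers. Incubation 4 h at 37 °C, PBS rinse, trypsinization, gamma counting. Nonspecific binding is taken with 1000-fold excess unlabeled FTI.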

For series [3], the target named is Geranylgeranyl transferase type I (Homo sapiens, UniProt P49354+P53609). Description: In vitro inhibitory activity to reduce the human geranylgeranyl transferase type I (GGPTase-1)-catalyzed incorporation of 3H GGPP (100 nM) into K-Ras-derived peptide. Format: functional.
For series [4] the following is noted: rat.
A short description of series [5]: Clearance by iv administration in dogs at a dose of 1 mg/kg. As to conditions: dog, in vivo.

This is an account of results in ChEMBL document CHEMBL1134760, “Evaluation of amino acid-based linkers in potent macrocyclic inhibitors of farnesyl-protein transferase” (Bioorg Med Chem Lett, 2001).

One may read the IC50 as the concentration that gives 50% inhibition. Take `C[C@@H]1NCc2cncn2Cc2ccc(C#N)c(c2)Oc2ccc3cccc(c3c2)NC1=O`: the IC50 was 11 nM in series [1], 248 nM in series [2] and 4820 nM in series [3].

For `N#Cc1ccc2cc1Oc1ccc3cccc(c3c1)NC(=O)CN(Cc1ccccc1)Cc1cncn1C2`, the concentration for half-maximal inhibition (IC50) in series [1] was 2.6 nM; in series [2] it was 29.6 nM; in series [3] it was more than 20000 nM.

For `C[C@H]1NCc2cncn2Cc2ccc(C#N)c(c2)Oc2ccc3cccc(c3c2)NC1=O`, the results for the concentration for half-maximal inhibition (IC50) in series [1], in series [2] and in series [3] were 1.3 nM, 23 nM and 313 nM, respectively.

In the case of `N#Cc1ccc2cc1Oc1ccc3cccc(c3c1)NC(=O)[C@@H](Cc1ccccc1)NCc1cncn1C2`, the half-inhibitory concentration (IC50) came out at 0.47 nM in series [1], 17 nM in series [2] and 66 nM in series [3].

In the case of `N#Cc1ccc2cc1Oc1ccc3cccc(c3c1)NC(=O)[C@@H](Cc1ccccc1)N(Cc1ccccc1)Cc1cncn1C2`, the results for the IC50 in series [1], in series [2] and in series [3] were 50 nM, 574 nM and more than 20000 nM, respectively.

In the case of `N#Cc1ccc2cc1Oc1ccc3cccc(c3c1)C(=O)NCCNC(=O)Cc1cncn1C2`, the IC50 was 2.5 nM in series [1], 409 nM in series [2] and 250 nM in series [3].

For the compound `C[C@@H]1C(=O)Nc2cccc3ccc(cc23)Oc2cc(ccc2C#N)Cn2cncc2CN1Cc1ccccc1`, the IC50 in series [1] is 18 nM; in series [2], 240 nM; in series [3], more than 20000 nM.

With `CN1CC(=O)Nc2cccc3ccc(cc23)Oc2cc(ccc2C#N)Cn2cncc2C1`, the half-maximal inhibitory concentration (IC50) in series [1] was 5.7 nM; in series [2] it was 196 nM; in series [3] it was 2070 nM.

On to `C[C@@H]1C(=O)N(C)c2cccc3ccc(cc23)Oc2cc(ccc2C#N)Cn2cncc2CN1C`, for which the IC50 in series [2] is 15 nM; in series [3] it was 6760 nM.

For `CC[C@H]1NCc2cncn2Cc2ccc(C#N)c(c2)Oc2ccc3cccc(c3c2)NC1=O`, the concentration for half-maximal inhibition (IC50) in series [1] was 1.2 nM; in series [2], 410 nM; in series [3], 469 nM.

Take `CN1C(=O)CNC(=O)Cc2cncn2Cc2ccc(C#N)c(c2)Oc2ccc3cccc1c3c2`: the figures for the IC50 in series [1], in series [2] and in series [3] were 6.6 nM, 65 nM and 1090 nM, respectively.

A word on the half-life: it is the time in which the quantity being followed falls by half. Lower therefore signals rapid decline. What is called clearance is the volume of plasma or blood freed of the substance per unit of time. Low values mean a low capacity for elimination, high ones a high capacity for elimination. `N#Cc1ccc2cc1Oc1ccc3cccc(c3c1)N1CCN(CC1=O)Cc1cncn1C2` had a half-life in series [4] of 1 h. Besides, the clearance in series [5] worked out at 5.1 mL/min/kg.

Take `N#Cc1ccc2cc1Oc1ccc3cccc(c3c1)NC(=O)[C@@H](Cc1ccccc1)NC(=O)Cc1cncn1C2`: the 50% inhibitory concentration (IC50) was determined as 3.5 nM in series [1], 310 nM in series [2] and 29 nM in series [3].

Take `N#Cc1ccc2cc1Oc1ccc3cccc(c3c1)NC(=O)[C@@H](Cc1cccnc1)NCc1cncn1C2`: the concentration for half-maximal inhibition (IC50) in series [1] turned out to be 1.8 nM; in series [2] it was 1310 nM; in series [3], 147 nM.

`N#Cc1ccc2cc1Oc1ccc3cccc(c3c1)NC(=O)[C@@H](Cc1cccs1)NCc1cncn1C2`: the results for the IC50 in series [1], in series [2] and in series [3] were 2.1 nM, 43 nM and 72 nM, respectively.

Take `N#Cc1ccc2cc1Oc1ccc3cccc(c3c1)NC(=O)CNCc1cncn1C2`: the half-maximal inhibitory concentration (IC50) in series [1] was found to be 4.3 nM; in series [2], 37 nM; in series [3] it was 675 nM.

As for `N#Cc1ccc2cc1Oc1ccc3cccc(c3c1)C(=O)NCCCNCc1cncn1C2`, the IC50 amounted to 2.3 nM in series [1], 99 nM in series [2] and 890 nM in series [3].

For the compound `CN1CC(=O)N(C)c2cccc3ccc(cc23)Oc2cc(ccc2C#N)Cn2cncc2C1`, the values for the half-maximal inhibitory concentration (IC50) in series [1], in series [2] and in series [3] were 8.4 nM, 13 nM and 12800 nM, respectively.

`C[C@H]1NC(=O)Cc2cncn2Cc2ccc(C#N)c(c2)Oc2ccc3cccc(c3c2)NC1=O`: the IC50 in series [1] was 3.3 nM; in series [2] it was 258 nM; in series [3], 50 nM.

For the compound `CN1C(=O)CNCc2cncn2Cc2ccc(C#N)c(c2)Oc2ccc3cccc1c3c2`, the IC50 in series [1] is 15 nM; in series [2], 55 nM; in series [3], 6720 nM.

Regarding `N#Cc1ccc2cc1Oc1ccc3cccc(c3c1)NC(=O)CNC(=O)Cc1cncn1C2`, the results for the IC50 in series [1], in series [2] and in series [3] were 3.8 nM, 67 nM and 150 nM, respectively.

Regarding `CN1Cc2cncn2Cc2ccc(C#N)c(c2)Oc2ccc3cccc(c3c2)NC(=O)[C@H]1Cc1ccccc1`, the 50% inhibitory concentration (IC50) in series [1] amounted to 2.7 nM; in series [2], 184 nM; in series [3], 350 nM.

Turning to `C[C@H]1NCc2cncn2Cc2ccc(C#N)c(c2)Oc2ccc3cccc(c3c2)N(C)C1=O`, the figures for the IC50 in series [1], in series [2] and in series [3] were 16 nM, 17 nM and 3160 nM, respectively.

`N#Cc1ccc2cc1Oc1ccc3cccc(c3c1)C(=O)NCCNCc1cncn1C2`: the half-inhibitory concentration (IC50) in series [1] stood at 4.5 nM; in series [2], 7.1 nM; in series [3] it was 77 nM.

Consider `C[C@@H]1C(=O)Nc2cccc3ccc(cc23)Oc2cc(ccc2C#N)Cn2cncc2CN1C`, for which the concentration for half-maximal inhibition (IC50) was 7 nM in series [1], more than 100 nM in series [2] and 1220 nM in series [3].
